According to paper PMC10582678 (Clinical and Translational Science, 2023):

Experiments:
[1] = Plasma pharmacokinetics, single ascending dose; type: in vivo, human; settings: for CL/F / AUC(0-t): mean ± SD; for T last: median (min, max); for Tmax / half-life / AUC(0-inf) / MRT / Vd/F / AUC(0-t) / Cmax: human, plasma; for Tmax / half-life / AUC(0-inf) / MRT / Vd/F / AUC(0-t): oral; for Cmax: po
How it was run: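 Healthy subjects received single oral doses under fasting conditions: 100 mg (three subjects), or 200, 400, 600 or 800 mg in cohorts of eight randomized 6 active:2 placebo, double-blind. Plasma drug was quantified by validated HPLC-tandem accurate mass spectrometry with a calibration range of 5.00–5000 ng/mL. Cmax, Tmax, AUC, t1/2, CL/F, Vz/F and MRT were derived by noncompartmental analysis and reported as mean ± SD (%CV) or median.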

[2] = Preclinical safety in rats; type: in vivo; settings: stated in introduction
[3] = Plasma pharmacokinetics, food effect; type: in vivo, human; settings: 600 mg; for half-life / Tmax: human, plasma, oral; for half-life: T1/2, 600 mg, mean ± SD; for Tmax: median (min, max)
How it was run: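 This was a randomized, open-label, two-period crossover in 12 healthy subjects. Each received one oral 600 mg dose fasted then fed, or the reverse, with a 7-day washout. Drug was quantified by validated HPLC-tandem accurate mass spectrometry (calibration 5.00–5000 ng/mL). Parameters came from noncompartmental analysis.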

N#CN1C[C@H](n2nc(-c3ccc(Oc4ccc(Cl)cn4)cc3)c(C(N)=O)c2N)CCC12CC2 [SN1011, 5-amino-3-(4-((5-chloro-2-pyridinyl)oxy)phenyl)-1-((6R)-4-cyano-4-azaspiro[2.5]octan-6-yl)-1H-pyrazole-4-carboxamide]
CL/F ([1]; SAD 100 mg): 49.6 ± 13.9 (28%) L/h | T last ([1]; SAD 100 mg): 48.0 (48.0, 72.0) h | CL/F ([1]; SAD 200 mg): 44.8 ± 15.3 (34%) L/h | T last ([1]; SAD 200 mg): 72.0 (48.0, 96.0) h | CL/F ([1]; SAD 400 mg): 36.5 ± 9.1 (25%) L/h | T last ([1]; SAD 400 mg): 96.0 (72.0, 144.0) h | CL/F ([1]; SAD 600 mg): 43.4 ± 19.5 (45%) L/h | T last ([1]; SAD 600 mg): 108.0 (72.0, 144.0) h | CL/F ([1]; SAD 800 mg): 44.8 ± 22.3 (50%) L/h | T last ([1]; SAD 800 mg): 132.0 (120.0, 144.1) h | Tmax [1]: 3 to 5 h | half-life [1]: 15.5 to 21.8 h | AUC(0-inf) ([1]; 100 mg): 2110 ± 525 ng·h/mL | MRT ([1]; 100 mg): 26.4 ± 1.7 h | Tmax ([1]; 100 mg): 4 h | Vd/F ([1]; 100 mg): 1210 ± 497 L | half-life ([1]; 100 mg): 16.5 ± 2.1 h | AUC(0-t) ([1]; 100 mg, AUC0-24, SAD 100 mg): 1240 ± 339 ng·h/mL | AUC(0-t) ([1]; 100 mg, AUC0-t, SAD 100 mg): 1880 ± 523 ng·h/mL | AUC(0-inf) ([1]; 200 mg): 4920 ± 1710 ng·h/mL | MRT ([1]; 200 mg): 22.9 ± 4 h | Tmax ([1]; 200 mg): 3 h | Vd/F ([1]; 200 mg): 989 ± 293 L | half-life ([1]; 200 mg): 15.5 ± 2.4 h | AUC(0-t) ([1]; 200 mg, AUC0-24, SAD 200 mg): 3210 ± 1190 ng·h/mL | AUC(0-t) ([1]; 200 mg, AUC0-t, SAD 200 mg): 4700 ± 1730 ng·h/mL | AUC(0-inf) ([1]; 400 mg): 11600 ng·h/mL | MRT ([1]; 400 mg): 29.4 ± 9.9 h | Tmax ([1]; 400 mg): 3.5 h | Vd/F ([1]; 400 mg): 997 ± 350 L | half-life ([1]; 400 mg): 19.3 ± 6.5 h | AUC(0-t) ([1]; 400 mg, AUC0-24, SAD 400 mg): 6510 ± 1960 ng·h/mL | AUC(0-t) ([1]; 400 mg, AUC0-t, SAD 400 mg): 11300 ng·h/mL | AUC(0-inf) ([1]; 600 mg): 16800 ng·h/mL | MRT ([1]; 600 mg): 28.7 ± 8.5 h | Tmax ([1]; 600 mg): 4 h | Vd/F ([1]; 600 mg): 1060 ± 227 L | half-life ([1]; 600 mg): 19.1 ± 6.4 h | AUC(0-t) ([1]; 600 mg, AUC0-24, SAD 600 mg): 9100 ± 3420 ng·h/mL | AUC(0-t) ([1]; 600 mg, AUC0-t, SAD 600 mg): 16400 ng·h/mL | AUC(0-inf) ([1]; 800 mg): 22300 ng·h/mL | MRT ([1]; 800 mg): 31.1 ± 6.3 h | Tmax ([1]; 800 mg): 5 h | Vd/F ([1]; 800 mg): 1400 ± 760 L | half-life ([1]; 800 mg): 21.8 ± 4.1 h | AUC(0-t) ([1]; 800 mg, AUC0-24, SAD 800 mg): 11500 ng·h/mL | AUC(0-t) ([1]; 800 mg, AUC0-t, SAD 800 mg): 21900 ng·h/mL | Cmax ([1]; 100 mg): 84.2 ± 16.4 ng/mL | Cmax ([1]; 200 mg): 293 ± 132 ng/mL | Cmax ([1]; 400 mg): 487 ± 221 ng/mL | Cmax ([1]; 600 mg): 674 ± 259 ng/mL | Cmax ([1]; 800 mg): 779 ± 405 ng/mL | safety profile [2]: acceptable safety profile | AUC0-inf, Geometric Mean Ratio ([3]; fed state to fasted state): 93.76% | AUC0-t, Geometric Mean Ratio ([3]; fed state to fasted state): 92.79% | Cmax, Geometric Mean Ratio ([3]; fed state to fasted state): 97.08% | half-life ([3]; Fasted): 24.3 ± 8.7 h | half-life ([3]; Fed): 26.6 ± 13.3 h | Tmax ([3]; Fasted): 4 h | Tmax ([3]; Fed): 6 h
